Key:
Assay type in all cases: cell-based
[1] = molecular target: GABA-A receptor; alpha-3/beta-3/gamma-2 (Homo sapiens) (UniProt P18507+P28472+P34903); test: Efficacy was measured as modulation of the current in response to GABA at hGABA alpha-3-beta-3-gamma-2 receptor expressed in Xenopus oocytes; settings: Oocyte
In short: (§1)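 Two-electrode voltage clamp on Xenopus oocytes expressing each receptor combination. […] Value is percent increase or decrease of the EC20 GABA current.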

[2] = molecular target: T1, GABA-A receptor; alpha-2/beta-3/gamma-2 (Homo sapiens, UniProt P18507+P28472+P47869); test: Inhibition of [3H]Ro-151788 binding to recombinant human gamma-aminobutyric acid A receptor alpha-2-beta-3-gamma-2 subtype expressed in L (tk-) cells
T1 sequence (P18507 whole entry): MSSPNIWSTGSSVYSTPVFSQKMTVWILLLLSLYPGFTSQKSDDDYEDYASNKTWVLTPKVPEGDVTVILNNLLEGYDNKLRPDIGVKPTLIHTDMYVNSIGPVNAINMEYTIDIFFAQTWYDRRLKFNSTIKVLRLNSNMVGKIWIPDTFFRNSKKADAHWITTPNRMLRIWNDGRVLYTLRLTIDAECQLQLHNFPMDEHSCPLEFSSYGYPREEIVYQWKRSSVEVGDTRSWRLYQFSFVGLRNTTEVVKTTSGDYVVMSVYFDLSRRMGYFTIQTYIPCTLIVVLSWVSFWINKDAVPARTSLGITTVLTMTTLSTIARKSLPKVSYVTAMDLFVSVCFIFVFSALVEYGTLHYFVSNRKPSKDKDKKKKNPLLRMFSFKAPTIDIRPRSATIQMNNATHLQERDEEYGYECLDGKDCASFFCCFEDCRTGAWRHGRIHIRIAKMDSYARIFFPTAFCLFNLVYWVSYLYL
T1 sequence (P28472 whole entry): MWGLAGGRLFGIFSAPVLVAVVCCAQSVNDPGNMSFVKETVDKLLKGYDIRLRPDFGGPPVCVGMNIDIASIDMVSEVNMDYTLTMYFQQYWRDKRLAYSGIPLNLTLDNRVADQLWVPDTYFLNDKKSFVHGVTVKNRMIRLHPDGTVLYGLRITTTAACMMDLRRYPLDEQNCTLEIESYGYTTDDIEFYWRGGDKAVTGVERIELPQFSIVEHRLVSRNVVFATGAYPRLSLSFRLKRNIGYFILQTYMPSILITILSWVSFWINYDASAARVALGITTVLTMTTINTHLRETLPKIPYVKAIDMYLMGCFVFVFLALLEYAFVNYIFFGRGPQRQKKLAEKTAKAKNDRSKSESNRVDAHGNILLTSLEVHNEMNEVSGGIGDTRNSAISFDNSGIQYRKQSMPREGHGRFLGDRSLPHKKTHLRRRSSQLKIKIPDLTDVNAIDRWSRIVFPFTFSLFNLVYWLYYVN
T1 sequence (P47869 whole entry): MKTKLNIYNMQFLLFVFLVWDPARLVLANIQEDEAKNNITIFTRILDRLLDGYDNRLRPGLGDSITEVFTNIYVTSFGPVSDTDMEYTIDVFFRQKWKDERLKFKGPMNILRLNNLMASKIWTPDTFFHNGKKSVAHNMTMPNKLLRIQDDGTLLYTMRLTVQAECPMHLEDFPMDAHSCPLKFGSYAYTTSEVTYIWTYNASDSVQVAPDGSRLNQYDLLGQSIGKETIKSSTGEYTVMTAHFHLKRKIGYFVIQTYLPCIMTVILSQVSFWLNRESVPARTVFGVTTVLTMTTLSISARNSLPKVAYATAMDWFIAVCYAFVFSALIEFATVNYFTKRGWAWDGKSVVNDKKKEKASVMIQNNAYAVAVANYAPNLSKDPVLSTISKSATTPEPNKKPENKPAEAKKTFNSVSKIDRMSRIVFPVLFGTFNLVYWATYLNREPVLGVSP

[3] = molecular target: T2, GABA-A receptor; alpha-5/beta-3/gamma-2 (Homo sapiens, UniProt P18507+P28472+P31644); test: Inhibition of [3H]Ro-151788 binding to recombinant human gamma-aminobutyric-acid A receptor alpha-5-beta-3-gamma-2 subtype expressed in L (tk-) cells
T2 sequence (P18507 whole entry): T1 sequence (P18507 whole entry)
T2 sequence (P28472 whole entry): T1 sequence (P28472 whole entry)
T2 sequence (P31644 whole entry): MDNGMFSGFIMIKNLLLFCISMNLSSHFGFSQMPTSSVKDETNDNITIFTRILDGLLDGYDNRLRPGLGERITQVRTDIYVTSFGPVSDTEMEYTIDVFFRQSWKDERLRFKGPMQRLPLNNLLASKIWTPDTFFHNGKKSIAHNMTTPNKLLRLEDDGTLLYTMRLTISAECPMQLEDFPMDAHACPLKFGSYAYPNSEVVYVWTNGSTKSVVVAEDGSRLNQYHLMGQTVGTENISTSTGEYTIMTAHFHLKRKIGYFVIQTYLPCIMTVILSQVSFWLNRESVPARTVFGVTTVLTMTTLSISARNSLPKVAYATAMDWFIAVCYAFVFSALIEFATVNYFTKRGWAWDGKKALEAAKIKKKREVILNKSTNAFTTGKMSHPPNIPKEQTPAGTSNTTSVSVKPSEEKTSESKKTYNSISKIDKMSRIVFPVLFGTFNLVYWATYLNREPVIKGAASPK

[4] = molecular target: T3, GABA-A receptor; alpha-1/beta-3/gamma-2 (Homo sapiens, UniProt P14867+P18507+P28472); test: Inhibition of [3H]Ro-151788 binding to recombinant human gamma-aminobutyric-acid A receptor alpha-1-beta-3-gamma-2 subtype expressed in L (tk-) cells
T3 sequence (P14867 whole entry): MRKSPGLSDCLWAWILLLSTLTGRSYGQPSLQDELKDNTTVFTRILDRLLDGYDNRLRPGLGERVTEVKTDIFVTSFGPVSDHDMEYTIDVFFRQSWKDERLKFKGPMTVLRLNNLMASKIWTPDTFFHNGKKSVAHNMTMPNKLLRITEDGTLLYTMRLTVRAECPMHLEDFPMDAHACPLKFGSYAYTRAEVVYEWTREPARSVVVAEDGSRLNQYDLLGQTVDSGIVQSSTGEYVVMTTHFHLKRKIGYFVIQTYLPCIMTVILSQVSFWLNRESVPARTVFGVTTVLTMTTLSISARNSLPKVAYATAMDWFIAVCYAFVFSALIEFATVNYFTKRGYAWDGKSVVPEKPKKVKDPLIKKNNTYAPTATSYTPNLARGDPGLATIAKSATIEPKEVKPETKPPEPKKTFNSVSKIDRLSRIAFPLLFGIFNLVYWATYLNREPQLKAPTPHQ
T3 sequence (P18507 whole entry): T1 sequence (P18507 whole entry)
T3 sequence (P28472 whole entry): T1 sequence (P28472 whole entry)

[5] = molecular target: GABA-A receptor; alpha-5/beta-3/gamma-2 (Homo sapiens) (UniProt P18507+P28472+P31644); test: Efficacy was measured as modulation of the current in response to GABA at hGABA alpha-5-beta-3-gamma-2 receptor expressed in Xenopus oocytes; settings: Oocyte; in short: as §1
[6] = molecular target: T4, GABA-A receptor; alpha-3/beta-3/gamma-2 (Homo sapiens, UniProt P18507+P28472+P34903); test: Inhibition of [3H]Ro-151788 binding to recombinant human gamma-aminobutyric-acid A receptor alpha-3-beta-3-gamma-2 subtype expressed in L (tk-) cells
T4 sequence (P18507 whole entry): T1 sequence (P18507 whole entry)
T4 sequence (P28472 whole entry): T1 sequence (P28472 whole entry)
T4 sequence (P34903 whole entry): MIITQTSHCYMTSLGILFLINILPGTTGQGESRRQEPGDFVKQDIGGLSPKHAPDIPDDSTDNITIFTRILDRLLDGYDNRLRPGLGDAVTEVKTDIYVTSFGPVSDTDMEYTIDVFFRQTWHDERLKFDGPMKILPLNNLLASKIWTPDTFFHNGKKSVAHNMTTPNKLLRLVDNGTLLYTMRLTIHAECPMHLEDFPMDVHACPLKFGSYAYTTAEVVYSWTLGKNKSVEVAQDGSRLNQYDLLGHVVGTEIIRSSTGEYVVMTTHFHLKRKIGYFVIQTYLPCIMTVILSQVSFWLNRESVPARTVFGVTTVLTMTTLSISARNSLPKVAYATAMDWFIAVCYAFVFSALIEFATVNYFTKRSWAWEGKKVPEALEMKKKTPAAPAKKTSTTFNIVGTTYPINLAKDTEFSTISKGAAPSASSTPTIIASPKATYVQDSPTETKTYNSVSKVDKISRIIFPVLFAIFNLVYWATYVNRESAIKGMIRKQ

[7] = molecular target: GABA-A receptor; alpha-1/beta-3/gamma-2 (Homo sapiens) (UniProt P14867+P18507+P28472); test: Efficacy was measured as modulation of the current in response to GABA at hGABA alpha-1-beta-3-gamma-2 receptor expressed in Xenopus oocytes; settings: Oocyte; in short: as §1
[8] = molecular target: GABA-A receptor; alpha-2/beta-3/gamma-2 (Homo sapiens) (UniProt P18507+P28472+P47869); test: Efficacy was measured as modulation of the current in response to GABA at hGABA alpha-2-beta-3-gamma-2 receptor expressed in Xenopus oocytes; settings: Oocyte; in short: as §1

Structure (SMILES)	Efficacy [1]	Ki [2]	Ki [3]	Ki [4]	Efficacy [5]	Ki [6]	Efficacy [7]	Efficacy [8]
c1ccc(-c2nnc3c4c(c(OCc5ncccc5OCC5CC5)nn23)C2CCC4CC2)cc1	139%	5.6 nM	0.75 nM	6.9 nM	50%	2.3 nM	175%	–
c1ccc(COc2nn3c(-c4cccnc4)nnc3c3c2C2CCC3CC2)nc1	9%	54 nM	2.7 nM	260 nM	31%	38 nM	36%	–
c1ccc(-c2nnc3c4c(c(OCc5ccccn5)nn23)C2CCC4CC2)cc1	–	26 nM	1.2 nM	71 nM	18%	13 nM	–	–
Cc1ccc(-c2nnc3c4c(c(OCc5ccccn5)nn23)C2CCC4CC2)cc1	40%	120 nM	4.7 nM	310 nM	6%	32 nM	9%	14%
c1ccc(-c2nnc3c4c(c(OCc5cccnn5)nn23)C2CCC4CC2)cc1	57%	14 nM	0.88 nM	33 nM	39%	8.5 nM	64%	35%
Cc1ccc(COc2nn3c(-c4ccccc4)nnc3c3c2C2CCC3CC2)nc1	74%	17 nM	1.2 nM	56 nM	–	15 nM	100%	–
COc1cccc(-c2nnc3c4c(c(OCc5ccccn5)nn23)C2CCC4CC2)c1	43%	79 nM	6 nM	140 nM	–	29 nM	51%	–
Cc1cccnc1COc1nn2c(-c3ccccc3)nnc2c2c1C1CCC2CC1	7%	2 nM	0.46 nM	9.8 nM	–	2.1 nM	17%	–
COCCOc1cccnc1COc1nn2c(-c3ccccc3)nnc2c2c1C1CCC2CC1	97%	9.8 nM	0.5 nM	13 nM	–	3.9 nM	77%	–
CN(C)Cc1cccc(COc2nn3c(-c4ccccc4)nnc3c3c2C2CCC3CC2)c1	-16%	64 nM	4.5 nM	190 nM	-25%	24 nM	–	–
CN1C(=O)CN=C(c2ccccc2)c2cc(Cl)ccc21	118%	–	–	–	106%	–	103%	138%
c1ccc(-c2nnc3c4c(c(OCc5ncc[nH]5)nn23)C2CCC4CC2)cc1	29%	18 nM	0.87 nM	53 nM	–	6.7 nM	35%	–
COc1ccc(-c2nnc3c4c(c(OCc5ccccn5)nn23)C2CCC4CC2)cc1	33%	74 nM	4.2 nM	230 nM	–	52 nM	14%	–
c1ccc(-c2nnc3c4c(c(OCc5cccnc5)nn23)C2CCC4CC2)cc1	20%	68 nM	6.5 nM	150 nM	–	25 nM	51%	–
N#Cc1cccc(COc2nn3c(-c4ccccc4)nnc3c3c2C2CCC3CC2)c1	38%	180 nM	7.8 nM	> 1000 nM	23%	66 nM	23%	–
c1ccc(Cn2ccnc2COc2nn3c(-c4ccccc4)nnc3c3c2C2CCC3CC2)cc1	100%	1.7 nM	0.21 nM	0.81 nM	–	2 nM	73%	–
Cn1ccnc1COc1nn2c(-c3ccccc3)nnc2c2c1C1CCC2CC1	24%	7.1 nM	0.45 nM	19 nM	–	4.3 nM	24%	–
Cc1cc(C)n(COc2nn3c(-c4ccccc4)nnc3c3c2C2CCC3CC2)n1	7%	7.5 nM	0.26 nM	23 nM	1%	2.3 nM	31%	–
c1ccc(-c2nnc3c4c(c(OCc5nccc6ccccc56)nn23)C2CCC4CC2)cc1	14%	7.5 nM	0.69 nM	29 nM	–	4.5 nM	45%	–
CCOc1cccnc1COc1nn2c(-c3ccccc3)nnc2c2c1C1CCC2CC1	46%	2.8 nM	0.36 nM	3.9 nM	–	1.1 nM	66%	–

Source: ChEMBL document CHEMBL1142695, “Discovery of functionally selective 7,8,9,10-tetrahydro-7,10-ethano-1,2,4-triazolo[3,4-a]phthalazines as GABA A receptor agonists at the alpha3 subunit” (J Med Chem, 2005)
